Screens deposited in PubChem BioAssay by The Scripps Research Institute Molecular Screening Center.
NPY-Y2 antag: antagonists of human neuropeptide Y receptor Y2 | AID 793 | P49146 | 140,000 tested, 0.99% active | inhibition, % at 2.7 µM | NPY-Y2 expressing cells, antagonist mode; in the data active = inhibition above about 17%
NPY1 pot ag: human NPY-Y1 potentiation or agonism, primary screen. P25929. NPY-Y1 expressing cells, potentiator/agonist activation. activation, % at 3.6 µM. 220,000 tested, 0.37% active. AID 1304; in the data active = activation above about 33%, passing the limit was not always enough;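 note: cells stimulated with NPY at EC10 then isoproterenol at EC100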
Target sequence (P25929 whole entry, looked up): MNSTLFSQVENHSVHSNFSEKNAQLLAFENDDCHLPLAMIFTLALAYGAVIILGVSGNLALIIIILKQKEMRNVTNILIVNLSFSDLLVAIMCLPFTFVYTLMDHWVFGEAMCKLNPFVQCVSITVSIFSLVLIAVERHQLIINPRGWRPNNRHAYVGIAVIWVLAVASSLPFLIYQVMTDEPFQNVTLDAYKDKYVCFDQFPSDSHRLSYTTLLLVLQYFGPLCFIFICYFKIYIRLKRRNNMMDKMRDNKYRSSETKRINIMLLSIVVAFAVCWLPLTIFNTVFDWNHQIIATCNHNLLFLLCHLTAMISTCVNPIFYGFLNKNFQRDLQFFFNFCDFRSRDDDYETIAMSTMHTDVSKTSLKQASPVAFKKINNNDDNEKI
NPY-Y1 antag: blocks the human neuropeptide Y Y1 receptor; P25929; AID 1040; 200,000 tested, 1% active; inhibition, % at 3.6 µM; HEK293-CNG Y1 cells, membrane potential fluorescence; NPY at EC95, then isoproterenol;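 active = inhibition above the campaign mean inhibition of all tested compounds plus 3 SD, cut at about 20% in these data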
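System: HEK293 cells with Y1 receptor plus CNG channel / Probe or stimulus: NPY 25 nM then isoproterenol 1 µM plus Ro 20-1724 25 µM / Compound: one concentration, 3.6 µM, in 0.4% DMSO / Schedule: compound incubation 1 h at room temperature, readout 45 min post-stimulation / Measured by: membrane potential fluorescence / Read-out: % inhibition of NPY effect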
NPY-Y2 PAM-ag: potentiators or agonists of human neuropeptide Y receptor Y2. P49146. cells expressing NPY-Y2, potentiator/agonist read-out. activation, % at 3.6 µM. 220,000 tested, 0.45% active. AID 1359; in the data active = activation above about 27%;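 note: cells stimulated with NPY near EC25 plus isoproterenol at EC100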
Large screens that a line does not name were inactive; ! = a repeat was not active. Rows were chosen to be rich in hits. Some 1.8% of all compounds tested hit in one or more screens of this group.

O=C(NC1CCCC1)C(c1cccs1)N(Cc1ccco1)C(=O)c1csnn1 (stereo not given)	none
CC(=O)c1ccc(NC(=O)Nc2ccc(NS(=O)(=O)c3ccc(C)cc3)cc2)cc1	NPY1 pot ag 45, NPY-Y2 PAM-ag 40
COc1ccc(Nc2c([N+](=O)[O-])ccc3c2=NC2(CCCCC2)N=3)cc1	NPY1 pot ag 44, NPY-Y2 PAM-ag 38 (no result: NPY-Y2 antag)
Cc1ccccc1Nc1c(-c2ccccn2)nc2ccccn12	NPY1 pot ag 35, NPY-Y2 PAM-ag 35 (no result: NPY-Y2 antag)
CCOC(=O)c1ccc(Nc2nc(C(=O)OCC)nc3ccccc23)cc1	none
Cc1ccn2c(Nc3ccccc3C)c(-c3ccccn3)nc2c1	NPY1 pot ag 41, NPY-Y2 PAM-ag 30 (no result: NPY-Y2 antag)
Brc1ccc(N/N=C(/N=Nc2nn[nH]n2)c2ccccc2)cc1	NPY1 pot ag 64, NPY-Y2 PAM-ag 53 (no result: NPY-Y2 antag)
CCOc1ccc(CCNC(=O)CN2C(=O)NC(CCSC)C2=O)cc1OCC (stereo not given)	none (no result: NPY-Y2 antag)
Cc1cccc(C(=O)Nc2ccc(NC(=O)Cc3ccc(Cl)cc3)cc2)c1	none
CC1=CC(C)(C)N(C(=O)CSc2nnc(N)s2)c2c(C)cc(C)cc21	NPY1 pot ag 70
O=C(O)C1CC1c1ccc(Br)cc1 (stereo not given)	NPY-Y1 antag 31
COc1ccccc1N=C(C)C1=C(O)CC(c2ccccc2)CC1=O (stereo not given)	NPY-Y1 antag 21 (no result: NPY-Y2 antag)
Cc1nc(N2CCN(Cc3ccc(Cl)cc3)CC2)c2oc3ccccc3c2n1	none (no result: NPY-Y2 antag, NPY-Y1 antag)
O=C(/C=C/c1cccc2ccccc12)NCCC1=CCCCC1	NPY-Y2 antag 22, NPY-Y1 antag 32
Cc1nc(N2CCOCC2)c2c(C)c(C(=O)Nc3ccccc3C(F)(F)F)sc2n1	NPY-Y1 antag 20 (no result: NPY-Y2 antag)
O=C1CC(N2CCCc3ccccc32)C(=O)N1c1ccccc1Cl (stereo not given)	none
Cc1ccc(NC(=O)c2cc(-c3ccc(C)o3)nc3ccccc23)cc1	NPY-Y2 antag 115, NPY-Y1 antag 118
Cc1cccc(NC(=O)CCc2ccc(S(=O)(=O)NC3CCCCC3)cc2)c1	none
COc1ccc([C@H](C)NC[C@H](O)c2ccc(O)c(NC=O)c2)cc1	NPY1 pot ag 59, NPY-Y2 PAM-ag 79 (no result: NPY-Y2 antag)
C=CCc1ccccc1OCCCCN1CCCC1	none
CCCCn1c(N)c(N(CC(C)C)C(=O)CCCSc2nncs2)c(=O)[nH]c1=O	none (no result: NPY-Y2 antag)
COc1ccccc1CNc1nc2ccccc2n1CCN1CCCCC1	NPY-Y2 antag 21, NPY-Y1 antag 23
Cc1sc2nc(SCC(=O)C(C)(C)C)n(Cc3ccco3)c(=O)c2c1C	NPY-Y2 antag 18, NPY-Y1 antag 29
COc1cccc(/C=N/NC(=O)CN2CC(c3ccccc3)CC2=O)c1OC (stereo not given)	none
N#Cc1nc(COc2ccccc2)oc1N1CCN(Cc2ccccc2)CC1	NPY-Y2 antag 28, NPY-Y1 antag 21
CCC(=O)N1CCc2cc(S(=O)(=O)N(CC)c3cccc(C)c3)ccc21	none
Cc1ccc(OCC(O)Cn2c(=N)n(CCN3CCCCC3)c3ccccc32)cc1 (stereo not given)	NPY-Y2 antag 46, NPY-Y1 antag 62
Cc1ccccc1NC(=S)N(Cc1ccccc1)Cc1cccs1	NPY-Y1 antag 22 (no result: NPY-Y2 antag)
Cn1c(=O)c(C#N)c(-c2ccc(F)cc2)c2cc(C(=O)c3cc(Cl)cc(Cl)c3O)cnc21	NPY1 pot ag 58, NPY-Y2 PAM-ag 92 (no result: NPY-Y2 antag, NPY-Y1 antag)
O=C(NCc1ccco1)NC1CCCCC1	none
COc1ccccc1N1CCN(CC(O)COc2cccc3ccccc23)CC1 (stereo not given)	NPY1 pot ag 88, NPY-Y2 PAM-ag 66!
Cn1nccc1C(=O)Nc1cccc(C(F)(F)F)c1	none (no result: NPY-Y2 antag)
CC(C)N(C(=O)CSc1nnc(-c2ccc3c(c2)OCO3)n1C)C(C)C	none (no result: NPY-Y2 antag)
CCOC(=O)c1sc(NC(=O)CC)nc1C	none (no result: NPY-Y2 antag)
Cc1cccc(N(C)C(=O)C2CCCN2S(=O)(=O)c2cccc3nsnc23)c1 (stereo not given)	none (no result: NPY-Y2 antag, NPY-Y1 antag)
CCOc1ccc(Oc2c(/C=N/NC(=O)COc3ccccc3OC)c(C)nn2-c2ccccc2)cc1	NPY-Y2 antag 26, NPY-Y1 antag 30
Cc1nc2c(C(=O)N3CCCC3)cnn2c(C)c1Cc1c(F)cccc1Cl	none
